Assay results from ChEMBL document CHEMBL3045605, “Synthesis and anticancer evaluation of novel 3,5-diaryl-thiazolo[4,5-d]pyrimidin-2-one derivatives” (2013).

Experiments:
Type in all cases: functional
COLO 205 [1] = experiment: Anticancer activity against Homo sapiens (human) COLO205 cells by SRB assay
How it was run: (§1)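 NCI 60-line panel, five tenfold dilutions from 10−4 to 10−8 M, growth read by sulforhodamine B staining against untreated controls. From the dose–response per line: GI50 (molar concentration giving half growth inhibition), TGI (molar concentration giving total growth inhibition, cytostatic) and LC50 (molar concentration killing 50% of initial cells, cytotoxic).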

COLO 205 [2] = experiment: Anticancer activity against Homo sapiens (human) COLO205 cells assessed as cell growth at 10 uM by SRB assay; conditions: read-out: Activity
How it was run: (§2)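 NCI 60-cell human tumour panel (nine cancer types) screened at one concentration, 10−5 M. Cell growth estimated by sulforhodamine B protein staining and reported as percent growth of treated cells relative to untreated controls.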

EKVX = experiment: Anticancer activity against Homo sapiens (human) EKVX cells assessed as cell growth at 10 uM by SRB assay; conditions: read-out: Activity; how it was run: as §2
NCI-H522 = experiment: Anticancer activity against Homo sapiens (human) NCI-H522 cells by SRB assay
How it was run: (§3)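 Five-dose NCI 60-cell-line panel testing at tenfold dilutions from 10−4 to 10−8 M, with growth read by sulforhodamine B protein staining. For each cell line: GI50 is the molar concentration giving half growth inhibition; TGI is total growth inhibition (cytostatic); LC50 is the molar concentration killing 50% of the initial cells (cytotoxic).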

[3] = Anticancer activity against Homo sapiens (human) NCI-322M cells by SRB assay; how it was run: as §3
HOP-92 = experiment: Anticancer activity against Homo sapiens (human) HOP92 cells by SRB assay; how it was run: as §1
HOP-62 = experiment: Anticancer activity against Homo sapiens (human) HOP62 cells by SRB assay; how it was run: as §1
[4] = Anticancer activity against Homo sapiens (human) RPMI8266 cells by SRB assay; how it was run: as §3
CCRF-CEM = experiment: Anticancer activity against Homo sapiens (human) CCRF-CEM cells by SRB assay; how it was run: as §1
SR = experiment: Anticancer activity against Homo sapiens (human) SR cells assessed as cell growth at 10 uM by SRB assay; conditions: read-out: Activity
How it was run: (§4)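 NCI 60-cell human tumour panel (leukemia, melanoma, lung, colon, CNS, breast, ovarian, prostate, renal lines) given a single 10−5 M dose. Growth is expressed as percent growth of treated cells relative to untreated controls, with cell growth/viability estimated by sulforhodamine B protein staining.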

ACHN = experiment: Anticancer activity against Homo sapiens (human) ACHN cells by SRB assay; how it was run: as §1
786-0 = experiment: Anticancer activity against Homo sapiens (human) 786-0 cells by SRB assay; how it was run: as §1
OVCAR-4 = experiment: Anticancer activity against Homo sapiens (human) OVCAR4 cells by SRB assay; how it was run: as §3
SK-MEL-5 = experiment: Anticancer activity against Homo sapiens (human) SK-MEL-5 cells by SRB assay; how it was run: as §3
UACC-257 [5] = experiment: Anticancer activity against Homo sapiens (human) UACC257 cells by SRB assay
How it was run: (§5)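 NCI five-dose follow-up on the 60-line human tumour panel at tenfold dilutions from 10−4 to 10−8 M, with growth read by sulforhodamine B protein assay against untreated controls. For each cell line, GI50 (half growth inhibition), TGI (total growth inhibition) and LC50 (50% death of initial cells) are calculated as molar concentrations.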

SK-MEL-28 [6] = experiment: Anticancer activity against Homo sapiens (human) SK-MEL-28 cells by SRB assay; how it was run: as §3
SK-MEL-2 = experiment: Anticancer activity against Homo sapiens (human) SK-MEL-2 cells by SRB assay; how it was run: as §3
LOX IMVI = experiment: Anticancer activity against Homo sapiens (human) LOXIMVI cells by SRB assay; how it was run: as §1
SF-539 = experiment: Anticancer activity against Homo sapiens (human) SF539 cells by SRB assay; how it was run: as §3
SW-620 = experiment: Anticancer activity against Homo sapiens (human) SW620 cells by SRB assay; how it was run: as §5
HCT-15 = experiment: Anticancer activity against Homo sapiens (human) HCT15 cells by SRB assay; how it was run: as §1
HCC 2998 = experiment: Anticancer activity against Homo sapiens (human) HCC2998 cells by SRB assay; how it was run: as §1
OVCAR-3 = experiment: Anticancer activity against Homo sapiens (human) OVCAR3 cells assessed as cell growth at 10 uM by SRB assay; conditions: read-out: Activity
How it was run: (§6)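 Single-dose screen in the NCI 60-human-tumour-cell-line panel (nine cancer types) at 10−5 M. Cell growth was estimated by sulforhodamine B protein staining and reported as percent growth of treated cells relative to untreated controls.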

UACC-257 [7] = experiment: Anticancer activity against Homo sapiens (human) UACC257 cells assessed as cell growth at 10 uM by SRB assay; conditions: read-out: Activity; how it was run: as §4
SK-MEL-28 [8] = experiment: Anticancer activity against Homo sapiens (human) SK-MEL-28 cells assessed as cell growth at 10 uM by SRB assay; conditions: read-out: Activity; how it was run: as §6
Malme-3M = experiment: Anticancer activity against Homo sapiens (human) MALME-3M cells assessed as cell growth at 10 uM by SRB assay; conditions: read-out: Activity; how it was run: as §2
T47D = experiment: Anticancer activity against Homo sapiens (human) T47D cells by SRB assay; how it was run: as §5
MDA-MB-468 [9] = experiment: Anticancer activity against Homo sapiens (human) MDA-MB-468 cells by SRB assay; how it was run: as §3
MCF7 = experiment: Anticancer activity against Homo sapiens (human) MCF7 cells by SRB assay; how it was run: as §1
DU-145 = experiment: Anticancer activity against Homo sapiens (human) DU145 cells by SRB assay; how it was run: as §1
RXF 393 = experiment: Anticancer activity against Homo sapiens (human) RXF393 cells by SRB assay; how it was run: as §3
PC-3 = experiment: Anticancer activity against Homo sapiens (human) PC3 cells by SRB assay; how it was run: as §3
SN12C = experiment: Anticancer activity against Homo sapiens (human) SN12C cells by SRB assay; how it was run: as §3
TK-10 [10] = experiment: Anticancer activity against Homo sapiens (human) TK10 cells by SRB assay; how it was run: as §5
MDA-MB-468 [11] = experiment: Anticancer activity against Homo sapiens (human) MDA-MB-468 cells assessed as cell growth at 10 uM by SRB assay; conditions: read-out: Activity; how it was run: as §6
MDA-MB-231 = experiment: Anticancer activity against Homo sapiens (human) MDA-MB-231/ATCC cells assessed as cell growth at 10 uM by SRB assay; conditions: read-out: Activity; how it was run: as §2
TK-10 [12] = experiment: Anticancer activity against Homo sapiens (human) TK10 cells assessed as cell growth at 10 uM by SRB assay; conditions: read-out: Activity; how it was run: as §4
CAKI-1 = experiment: Anticancer activity against Homo sapiens (human) CAKI-1 cells assessed as cell growth at 10 uM by SRB assay; conditions: read-out: Activity; how it was run: as §2
[13] = read-out: pLC50 (the source's name) (converted)

O=c1sc2c(Cl)nc(-c3ccccc3)nc2n1-c1ccccc1
GI50 (COLO 205 [1]): 11.2 µM | growth at 10 µM (COLO 205 [2]): 52% | growth at 10 µM (EKVX): 84% | GI50 (NCI-H522): 1.23 µM | TGI (NCI-H522; read-out: pTGI (converted)): 3.02 µM | GI50 [3]: 14.1 µM | TGI ([3]; read-out: pTGI (converted)): 58.9 µM | GI50 (HOP-92): 3.09 µM | TGI (HOP-92; read-out: pTGI (converted)): 67.6 µM | GI50 (HOP-62): 3.63 µM | CC50 (HOP-62; [13]): 72.4 µM | TGI (HOP-62; read-out: pTGI (converted)): 15.5 µM | GI50 [4]: 44.7 µM | GI50 (CCRF-CEM): 3.8 µM | growth at 10 µM (SR): 8% | GI50 (ACHN): 6.92 µM | GI50 (786-0): 7.08 µM | TGI (786-0; read-out: pTGI (converted)): 56.2 µM | GI50 (OVCAR-4): 5.01 µM | TGI (OVCAR-4; read-out: pTGI (converted)): 35.5 µM | GI50 (SK-MEL-5): 15.5 µM | GI50 (UACC-257 [5]): 8.91 µM | TGI (UACC-257 [5]; read-out: pTGI (converted)): 31.6 µM | GI50 (SK-MEL-28 [6]): 3.39 µM | LC50 (SK-MEL-28 [6]): 69.2 µM | TGI (SK-MEL-28 [6]; read-out: pTGI (converted)): 13.2 µM | GI50 (SK-MEL-2): 9.12 µM | TGI (SK-MEL-2; read-out: pTGI): 43.7 µM | GI50 (LOX IMVI): 2.04 µM | CC50 (LOX IMVI; [13]): 18.2 µM | TGI (LOX IMVI; read-out: pTGI (converted)): 4.79 µM | GI50 (SF-539): 11 µM | GI50 (SW-620): 2.75 µM | TGI (SW-620; read-out: pTGI (converted)): 9.12 µM | GI50 (HCT-15): 4.68 µM | GI50 (HCC 2998): 81.3 µM | growth at 10 µM (OVCAR-3): -41% | growth at 10 µM (UACC-257 [7]): 48% | growth at 10 µM (SK-MEL-28 [8]): 9% | growth at 10 µM (Malme-3M): 62% | GI50 (T47D): 17 µM | GI50 (MDA-MB-468 [9]): 3.63 µM | GI50 (MCF7): 64.6 µM | GI50 (DU-145): 4.68 µM | CC50 (DU-145; [13]): 81.3 µM | TGI (DU-145; read-out: pTGI (converted)): 23.4 µM | GI50 (RXF 393): 2.4 µM | LC50 (RXF 393): 38 µM | TGI (RXF 393; read-out: pTGI (converted)): 8.91 µM | GI50 (PC-3): 3.31 µM | CC50 (PC-3; [13]): 81.3 µM | TGI (PC-3; read-out: pTGI (converted)): 14.5 µM | GI50 (SN12C): 7.41 µM | GI50 (TK-10 [10]): 10.5 µM | growth at 10 µM (MDA-MB-468 [11]): 20% | growth at 10 µM (MDA-MB-231): 37% | growth at 10 µM (TK-10 [12]): 51% | growth at 10 µM (CAKI-1): -30%
